Columns and labels:
[1] = Antioxidant activity assessed as DPPH radical scavenging activity after 30 mins by plate reader analysis; type: physicochemical; settings: for Activity: 0.5 h
Summary of the method: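 DPPH radical (150 μM in MeOH, 180 μL) mixed with 20 μL compound in water (solutions 62.5–1000 μM); 30 min, room temperature, dark; absorbance 490 nm. Sample-only blanks in MeOH; water+DPPH and water+MeOH references. Vitamin C as positive control. Scavenging % from corrected absorbances; EC50 by nonlinear regression; triplicate, mean ± SD.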

[2] = Potency index, ratio of vitamin C EC50 to compound EC50 for DPPH radical scavenging activity

| SMILES | EC50 [1] [µM] | Activity [1] | Ratio EC50 [2] |
| --- | --- | --- | --- |
| COc1cc(/C=C/C(=O)O[C@H]2[C@H](OC[C@H]3O[C@@H](Oc4cc5c(cc4O)C[C@@H](C(=O)O)N5C(=O)/C=C/c4ccc(O[C@@H]5O[C@H](CO)[C@@H](O)[C@H](O)[C@H]5O)cc4)[C@H](O)[C@@H](O)[C@@H]3O)O[C@H](CO)[C@@H](O)[C@@H]2O)ccc1O | 31.6 | Dose-dependent effect |  |
| COc1cc(/C=C/C(=O)N2c3cc(O[C@@H]4O[C@H](CO[C@@H]5O[C@H](CO)[C@@H](O)[C@H](O)[C@H]5OC(=O)/C=C/c5ccc(O)c(O)c5)[C@@H](O)[C@H](O)[C@H]4O)c(O)cc3C[C@H]2C(=O)O)ccc1O | 16.1 | Dose-dependent effect | 2 |
| O=C(O)[C@@H]1Cc2cc(O)c(O[C@@H]3O[C@H](CO[C@@H]4O[C@H](CO)[C@@H](O)[C@H](O)[C@H]4O)[C@@H](O)[C@H](O)[C@H]3O)cc2N1C(=O)/C=C/c1ccc(O)cc1 | 42.9 | Dose-dependent effect |  |
| COc1cc(/C=C/C(=O)N2c3cc(O[C@@H]4O[C@H](CO)[C@@H](O)[C@H](O)[C@H]4O)c(O)cc3C[C@H]2C(=O)O)ccc1O[C@@H]1O[C@H](CO)[C@@H](O)[C@H](O)[C@H]1O | 34.6 | Dose-dependent effect |  |
| COc1cc(/C=C/C(=O)O[C@H]2[C@H](OC[C@H]3O[C@@H](Oc4cc5c(cc4O)C[C@@H](C(=O)O)N5C(=O)/C=C/c4ccc(O)cc4)[C@H](O)[C@@H](O)[C@@H]3O)O[C@H](CO)[C@@H](O)[C@@H]2O)ccc1O | 29.1 | Dose-dependent effect |  |
| O=C(O)[C@@H]1Cc2cc(O)c(O[C@@H]3O[C@H](CO[C@@H]4O[C@H](CO)[C@@H](O)[C@H](O)[C@H]4O)[C@@H](O)[C@H](O)[C@H]3O)cc2N1C(=O)/C=C/c1ccc(O[C@@H]2O[C@H](CO)[C@@H](O)[C@H](O)[C@H]2O)cc1 | 43.5 | Dose-dependent effect |  |
| COc1cc(/C=C/C(=O)N2c3cc(O[C@@H]4O[C@H](CO[C@@H]5O[C@H](CO)[C@@H](O)[C@H](O)[C@H]5O)[C@@H](O)[C@H](O)[C@H]4O)c(O)cc3C[C@H]2C(=O)O)ccc1O | 40.1 | Dose-dependent effect |  |
| O=C(O)[C@@H]1Cc2cc(O)c(O[C@@H]3O[C@H](CO)[C@@H](O)[C@H](O)[C@H]3O)cc2N1C(=O)/C=C/c1ccc(O[C@@H]2O[C@H](CO)[C@@H](O)[C@H](O)[C@H]2O)cc1 | 38.3 | Dose-dependent effect |  |
| COc1cc(/C=C/C(=O)N2c3cc(O[C@@H]4O[C@H](CO[C@@H]5O[C@H](CO)[C@@H](O)[C@H](O)[C@H]5O)[C@@H](O)[C@H](O)[C@H]4O)c(O)cc3C[C@H]2C(=O)O)ccc1O[C@@H]1O[C@H](CO)[C@@H](O)[C@H](O)[C@H]1O | 40.9 | Dose-dependent effect |  |
| O=C(O)[C@@H]1Cc2cc(O)c(O[C@@H]3O[C@H](CO)[C@@H](O)[C@H](O)[C@H]3O)cc2N1C(=O)/C=C/c1ccc(O)cc1 | 35.1 | Dose-dependent effect |  |
| O=C(/C=C/c1ccc(O)c(O)c1)O[C@H]1[C@H](OC[C@H]2O[C@@H](Oc3cc4c(cc3O)C[C@@H](C(=O)O)N4C(=O)/C=C/c3ccc(O)cc3)[C@H](O)[C@@H](O)[C@@H]2O)O[C@H](CO)[C@@H](O)[C@@H]1O | 15.3 | Dose-dependent effect | 2 |
| O=C1O[C@H]([C@@H](O)CO)C(O)=C1O [ASCORBIC ACID] | 30.2 |  |  |
| COc1cc(/C=C/C(=O)N2c3cc(O[C@@H]4O[C@H](CO)[C@@H](O)[C@H](O)[C@H]4O)c(O)cc3C[C@H]2C(=O)O)ccc1O | 35.1 | Dose-dependent effect |  |
| COc1cc(/C=C/C(=O)O[C@H]2[C@H](OC[C@H]3O[C@@H](Oc4cc5c(cc4O)C[C@@H](C(=O)O)N5C(=O)/C=C/c4ccc(O)c(OC)c4)[C@H](O)[C@@H](O)[C@@H]3O)O[C@H](CO)[C@@H](O)[C@@H]2O)ccc1O | 27.6 | Dose-dependent effect |  |
| COc1cc(/C=C/C(=O)OC[C@H]2O[C@@H](OC[C@H]3O[C@@H](Oc4cc5c(cc4O)C[C@@H](C(=O)O)N5C(=O)/C=C/c4ccc(O)cc4)[C@H](O)[C@@H](O)[C@@H]3O)[C@H](O)[C@@H](O)[C@@H]2O)ccc1O | 35.4 | Dose-dependent effect |  |
